Results taken from ChEMBL document CHEMBL2439964, “Identification of a series of 1,3,4-trisubstituted pyrazoles as novel hepatitis C virus entry inhibitors” (Bioorg Med Chem Lett, 2013).

Assays:
Hepatitis C virus = experiment: Antiviral activity against cell culture derived HCV infected in human HuH7 cells assessed as inhibition of viral replication after 72 hrs; assay type: functional, organism-based, Hepacivirus hominis; conditions: Huh-7, 72 h
Procedure, shortened: (§1)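 Naïve Huh-7 cells in 384-well plates were given serially diluted compound, then infected with cell culture-derived HCV (HCVcc) at MOI 1. Live cells were analysed 72 h post-infection. EC50 came from 10-point dose-response in duplicate with quadruplicate measurements, or 5-point in duplicate for one series. CC50 came from automated per-well cell counts. SI = CC50/EC50.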

[1] = Selectivity index, ratio of CC50 for human HuH7 cells to EC50 for cell culture derived HCV; set-up: species or system Huh-7; procedure, shortened: as §1
[2] = Cytotoxicity against human HuH7 cells; assay type: cell-based, Huh-7; procedure, shortened: as §1

| EC50 (Hepatitis C virus) [µM] | Structure (SMILES) | Ratio CC50/EC50 [1] | CC50 [2] [µM] |
| --- | --- | --- | --- |
| 2.1 | COc1ccc(-c2nn(-c3ccc(F)cc3F)cc2CNCCN2CCN(C)CC2)cc1 | >9.5 | > 20 |
| 8.5 | Cc1c(CNCCN2CCN(C)CC2)c(-c2ccccc2)nn1-c1ccc(F)cc1 | – | > 20 |
| 0.13 | CN1CCN(CCCNCc2cn(-c3ccc([N+](=O)[O-])cc3)nc2-c2ccc(Cl)cc2)CC1 | 28 | 3.7 |
| 0.67 | CSc1ccc(-n2cc(CNCCN3CCN(C)CC3)c(-c3ccccc3C)n2)cc1 | 25 | 17 |
| 0.36 | CN1CCN(CCNCc2cn(-c3ccc(C(F)(F)F)cc3)nc2-c2ccc(Cl)cc2)CC1 | 8.4 | 3 |
| 0.41 | CCCN1CCC(CNCc2cn(-c3ccc(C(F)(F)F)cc3)nc2-c2ccc(OC(F)(F)F)cc2)CC1 | 5.3 | 2.2 |
| 11 | CN1CCN(CCNCc2cn(-c3ccc(F)cc3F)nc2C(C)(C)C)CC1 | >1.8 | > 20 |
| 1.2 | CN1CCN(CCNCc2cn(-c3ccc(F)cc3F)nc2C2CCCCC2)CC1 | >17 | > 20 |
| 0.44 | CN1CCN(CCNCc2cn(-c3ccc(C(F)(F)F)cc3)nc2-c2ccc(OC(F)(F)F)cc2)CC1 | 6.9 | 3 |
| 2.8 | Cc1ccccc1-c1nn(-c2ccc(F)cc2F)cc1CNCCN1CCN(C)CC1 | >7.2 | > 20 |
| 0.81 | Cc1ccc(-c2nn(-c3ccc(F)cc3F)cc2CNCCN2CCN(C)CC2)cc1 | >25 | > 20 |
| 3 | COCCN1CCC(CNCc2cn(-c3ccc(F)cc3F)nc2-c2ccccc2C)CC1 | >6.7 | > 20 |
| 3.7 | Cc1ccccc1-c1nn(-c2ccc(F)cc2)cc1CNCCN1CCN(C)CC1 | >5.4 | > 20 |
| 7.5 | Cc1ccccc1-c1nn(Cc2ccccc2)cc1CNCCN1CCN(C)CC1 | >2.3 | > 20 |
| 3.8 | Cc1ccccc1-c1nn(-c2ccccc2Cl)cc1CNCCN1CCN(C)CC1 | >5.3 | > 20 |
| 0.46 | Cc1ccccc1-c1nn(-c2ccc(C(F)(F)F)cc2)cc1CNCCN1CCN(C)CC1 | 24 | 11 |
| 0.3 | CCCN1CCC(CNCc2cn(-c3ccc([N+](=O)[O-])cc3)nc2-c2ccc(Cl)cc2)CC1 | 37 | 11 |
| > 20 | Cc1ccccc1-c1nn(-c2ccc(F)cc2F)cc1CNC1CCN(S(C)(=O)=O)CC1 | – | > 20 |
| 1.3 | CN1CCN(CCNCc2cn(-c3ccc(F)cc3F)nc2-c2ccc(N(C)C)cc2)CC1 | >15 | > 20 |
| > 20 | Cc1ccccc1-c1nn(-c2ccc(F)cc2F)cc1CNCCN(C)C | – | > 20 |
| 18 | CCCCCNCc1cn(-c2ccc(F)cc2F)nc1-c1ccccc1C | 1 | 17 |
| 0.36 | CN1CCN(CCNCc2cn(-c3ccc(F)cc3F)nc2-c2ccc(OC(F)(F)F)cc2)CC1 | 50 | 18 |

| EC50 (Hepatitis C virus) [µM] | Structure (SMILES) | Ratio CC50/EC50 [1] | CC50 [2] [µM] |
| --- | --- | --- | --- |
| 2.5 | Cc1ccccc1-c1nn(-c2cc(F)ccc2F)cc1CNCCN1CCN(C)CC1 | >8 | > 20 |
| 0.4 | CN1CCN(CCNCc2cn(-c3ccc([N+](=O)[O-])cc3)nc2-c2ccc(OC(F)(F)F)cc2)CC1 | 11 | 4.4 |
| 7.5 | Cc1ccccc1-c1nn(-c2ccc(F)cc2F)cc1CN1CCC(N2CCCCC2)CC1 | >2.7 | > 20 |
| 4.3 | CCN(CC)CCCNCc1cn(-c2ccc(F)cc2F)nc1-c1ccccc1C | >4.6 | > 20 |
| > 20 | Cc1ccccc1-c1nn(-c2ccc(F)cc2F)cc1CNCCN1CCOCC1 | – | > 20 |
| 1.2 | Cc1ccccc1-c1nn(-c2ccc(Br)cc2)cc1CNCCN1CCN(C)CC1 | 8 | 9.6 |
| 3.2 | CN1CCN(CCNCc2cn(-c3ccc(F)cc3F)nc2-c2cccc(N(C)C)c2)CC1 | >6.3 | > 20 |
| 0.49 | CN1CCN(CCNCc2cn(-c3ccc(C(F)(F)F)cc3)nc2-c2ccc(C(F)(F)F)cc2)CC1 | 3.1 | 1.5 |
| 0.9 | Cc1ccccc1-c1nn(-c2ccc(OC(F)(F)F)cc2)cc1CNCCN1CCN(C)CC1 | 19 | 17 |
| 1 | Cc1ccccc1-c1nn(-c2cccc(Cl)c2)cc1CNCCN1CCN(C)CC1 | 16 | 16 |
| 0.6 | CCCN1CCC(CNCc2cn(-c3ccc([N+](=O)[O-])cc3)nc2-c2ccc(OC(F)(F)F)cc2)CC1 | 30 | 18 |
| 0.65 | Cc1ccccc1-c1nn(-c2ccc(Cl)cc2)cc1CNCCN1CCN(C)CC1 | 26 | 17 |
| 2.3 | CCCN1CCC(CNCc2cn(-c3ccc(F)cc3F)nc2-c2ccccc2C)CC1 | >8.8 | > 20 |
| 10 | Cc1ccccc1-c1nn(Cc2ccc(F)cc2)cc1CNCCN1CCN(C)CC1 | >2 | > 20 |
| 0.38 | CN1CCN(CCCNCc2cn(-c3ccc(C(F)(F)F)cc3)nc2-c2ccc(C(F)(F)F)cc2)CC1 | 5.3 | 2 |
| 10 | Cc1ccccc1-c1nn(-c2ccc(N)cc2)cc1CNCCN1CCN(C)CC1 | >2 | > 20 |
| 4.3 | Cc1ccccc1CNc1nn(-c2ccc(F)cc2F)cc1CNCCN1CCN(C)CC1 | >4.7 | > 20 |
| 0.58 | CN1CCN(CCNCc2cn(-c3ccc(F)cc3F)nc2-c2cccc(Cl)c2)CC1 | 26 | 15 |
| 3.8 | COC(=O)c1ccc(-c2nn(-c3ccc(F)cc3F)cc2CNCCN2CCN(C)CC2)cc1 | >5.3 | > 20 |
| 16 | CN1CCN(CCNCc2cn(-c3ccc(F)cc3F)nc2Cc2ccccc2)CC1 | >1.3 | > 20 |
| 0.34 | CN1CCN(CCCNCc2cn(-c3ccc([N+](=O)[O-])cc3)nc2-c2ccc(OC(F)(F)F)cc2)CC1 | 4.6 | 1.6 |
| > 20 | Cc1ccccc1-c1nn(-c2ccc(F)cc2F)cc1CNCCCCO | – | > 20 |

| EC50 (Hepatitis C virus) [µM] | Structure (SMILES) | Ratio CC50/EC50 [1] | CC50 [2] [µM] |
| --- | --- | --- | --- |
| > 20 | CN1CCN(CCNC(=O)c2cn(-c3ccc(F)cc3F)nc2-c2ccccc2Cl)CC1 | – | > 20 |
| 0.11 | CN1CCN(CCNCc2cn(-c3ccc([N+](=O)[O-])cc3)nc2-c2ccc(C(F)(F)F)cc2)CC1 | 29 | 3.2 |
| 0.75 | CN1CCN(CCCNCc2cn(-c3ccc(C(F)(F)F)cc3)nc2-c2ccc(OC(F)(F)F)cc2)CC1 | 3.1 | 2.3 |
| 2.8 | COc1ccc(-n2cc(CNCCN3CCN(C)CC3)c(-c3ccccc3C)n2)cc1 | >7.1 | > 20 |
| 0.54 | CN1CCN(CCNCc2cn(-c3ccc(F)cc3F)nc2-c2ccc(C(F)(F)F)cc2)CC1 | 37 | 20 |
| 0.36 | CN1CCN(CCCNCc2cn(-c3ccc(C(F)(F)F)cc3)nc2-c2ccc(Cl)cc2)CC1 | 6.9 | 2.5 |
| 2.4 | Cc1ccc(-n2cc(CNCCN3CCN(C)CC3)c(-c3ccccc3C)n2)c(C)c1 | >8.3 | > 20 |
| 1.6 | CN1CCN(CCNCc2cn(-c3ccc(F)cc3F)nc2-c2ccccc2)CC1 | >13 | > 20 |
| > 20 | Cc1ccccc1-c1nn(-c2ccc(F)cc2F)cc1CNCc1ccncc1 | – | > 20 |
| 1.8 | CN1CCN(CCNCc2cn(-c3ccc(F)cc3F)nc2-c2ccc(S(=O)(=O)N(C)C)cc2)CC1 | >11 | > 20 |
| 0.15 | CCCN1CCC(CNCc2cn(-c3ccc([N+](=O)[O-])cc3)nc2-c2ccc(C(F)(F)F)cc2)CC1 | 15 | 2.3 |
| 0.29 | CN1CCN(CCNCc2cn(-c3ccc([N+](=O)[O-])cc3)nc2-c2ccc(Cl)cc2)CC1 | 17 | 5 |
| 0.33 | CCCN1CCC(CNCc2cn(-c3ccc(C(F)(F)F)cc3)nc2-c2ccc(C(F)(F)F)cc2)CC1 | 3.6 | 1.2 |
| > 20 | Cc1ccccc1-c1nn(-c2ccc(F)cc2F)cc1CN1CCN(c2ccccc2)CC1 | – | > 20 |
| 0.12 | CN1CCN(CCCNCc2cn(-c3ccc([N+](=O)[O-])cc3)nc2-c2ccc(C(F)(F)F)cc2)CC1 | 41 | 4.9 |
| 20 | Cc1ccccc1-c1nn(-c2ccc(F)cc2F)cc1CNCCN1CCCCC1 | >1 | > 20 |
| > 20 | Cc1ccccc1-c1nn(-c2ccc(F)cc2F)cc1CN1CCN(C(C)C)CC1 | – | > 20 |
| > 20 | CCOC(=O)Cn1cc(CNCCN2CCN(C)CC2)c(-c2ccccc2C)n1 | – | > 20 |
| 13 | CN1CCN(CCNCc2cc(-c3ccccc3)nn2-c2ccc(F)cc2)CC1 | – | > 20 |
| > 20 | Cc1ccccc1-c1nn(C(C)C)cc1CNCCN1CCN(C)CC1 | – | > 20 |
